Published values of several laboratories.
Each line is one published result; the experiments were not run side by side.
Target: Cytochrome P450 2D6 (CYP2D6, Homo sapiens, UniProt P10635)

SMILES | test | test system | conditions | quantity | result
COCCc1ccc(OCC(O)CNC(C)C)cc1 (centres unmarked) | – | human, plasma | oral, 100 mg, single dose, healthy volunteers | AUC(0-inf) | 770 ng·h/mL
Nc1ccc(S(=O)(=O)Nc2ccnn2-c2ccccc2)cc1 | enzyme activity, inhibitor | human, liver microsomes | 10 µM | inhibition | -23%
C[C@H]1C[C@@H](N2C(=N)N[C@](C)(c3cccc(NC(=O)c4cccc(C#N)c4)c3Cl)CC2=O)CCO1 | enzyme activity, inhibitor | human, liver microsomes | 20 µM, 15 min | inhibition | 45%
C=CC(=O)Nc1cc(Nc2nccc(Nc3cc(Cl)c(F)cc3C(C)(C)O)n2)c(OC)cc1N1CC[C@@H](N(C)C)C1 | enzyme activity, inhibitor | human, liver microsomes | 10 µM | inhibition | < 20%
Cc1nc2c([nH]1)c(=O)n(C)c(=O)n2Cc1ccco1 | enzyme activity, inhibitor | human, liver microsomes | 40 µM | inhibition | -35%
CN(Cc1cnc2nc(N)nc(N)c2n1)c1ccc(C(=O)N2CCCCC2)cc1 | enzyme activity, inhibitor, luciferase | – | 10 µM | inhibition | -23.3%
Cc1cccc(F)c1N1CCC(N2Cc3cn(CC(C)(F)F)nc3N(Cc3ccccc3C(F)(F)F)C2=O)CC1 | enzyme activity, inhibitor | human, liver microsomes | – | IC50 | > 10 µM
CC(=O)c1cccc(OCc2cc(C(=O)N(C)[C@@H](C)c3ccccn3)no2)c1 | enzyme activity, inhibitor | human, liver microsomes | – | IC50 | > 30 µM
C=C[C@H]1C[N@@]2CC[C@H]1C[C@@H]2[C@@H](O)c1ccnc2ccc(OC)cc12 | enzyme activity, inhibitor | human, liver microsomes | 1 µM | inhibition | 80.8%
NC(=O)C1CCN(C(=O)Cc2ccc(N(CCCO)Cc3cnc4nc(N)nc(N)c4n3)cc2)CC1 | enzyme activity, inhibitor, luciferase | – | 10 µM | inhibition | -15.4%
CC1(CO)C(O[C@@H]2O[C@H](C(=O)O)[C@@H](O)[C@H](O)[C@H]2O)CC[C@@]2(C)C1CC[C@]1(C)C2CC=C2[C@H]3CC(C)(C)[C@H](O)[C@@H](O)[C@]3(CO)[C@H](O)C[C@]21C (some centres unmarked) | enzyme activity, inhibitor, mass spectrometry | human, liver microsomes | – | IC50 | > 90 µg/mL
Nc1nc(N)c2nc(CNc3cccc4ccccc34)cnc2n1 | enzyme activity, inhibitor, luciferase | – | 10 µM | inhibition | 102%
Cc1ccc(C(=O)N2CCOC[C@H]2Cc2cccc(-n3nccn3)c2)c(-n2nccn2)c1 | enzyme activity, inhibitor | human, liver microsomes | 100 µM | inhibition | 33%
CCN(Cc1cnc2nc(N)nc(N)c2n1)c1ccc(C(=O)N2CCC(C(=O)OC)CC2)cc1 | enzyme activity, inhibitor, luciferase | – | 10 µM | inhibition | -20%
CCc1cc(/C(C)=N/OCc2ccc(C3CCCCC3)c(C(F)(F)F)c2)ccc1CN1CC(C(=O)O)C1 | enzyme activity, inhibitor | human, liver microsomes | 200 µM, 20 min | inhibition | 17.4%
NC(=O)C1CCCN1C(=O)Cc1ccc(N(CCCO)Cc2cnc3nc(N)nc(N)c3n2)cc1 (centres unmarked) | enzyme activity, inhibitor, luciferase | – | 10 µM | inhibition | -13.9%
O=C(N[C@H](Cc1c[nH]c2ccccc12)C(=O)Nc1ccncc1)c1ccc(-c2cc(F)ccc2F)cc1F | enzyme activity, inhibitor | human, liver microsomes | 1 µM | inhibition | 47%
